pIC50: −log10 of the molar value.
System: Vero
Assay: Anti-Herpes simplex virus type-1 activity in vero cells using plaque inhibition assay
Format: functional, cell-based, Chlorocebus sabaeus
Method in brief: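 Plaque-reduction assay with HSV-1 McIntyre strain (titrated suspension) on confluent Vero monolayers. Cells infected with 100 PFU in MEM and adsorbed 2 h at 37 °C. Inoculum then replaced with MEM containing 0.2% γ-globulin plus serial concentrations of compound. Untreated infected wells served as CPE controls; CPE completed 1–2 days post-infection. Result given as IC50.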

Structure (SMILES)	pIC50 (Chlorocebus sabaeus, Vero)	pIC50 (vero)
O=C(O)C1=C(C(=O)Oc2ccc(F)c(F)c2F)CCC1	5.74	
Cc1noc(C)c1[N+](=O)[O-]	6.05	
O=C(O)C1=C(C(=O)Nc2ccc(F)c(F)c2F)CCC1	6.05	
O=C(O)C1=C(C(=O)Nc2c(F)cccc2F)CCC1	6.05	
O=C1NC(=O)C([N+](=O)[O-])C(=O)N1	5.77	
O=C(O)C1=C(C(=O)Oc2ccc(F)cc2F)CCC1	5.85	
O=C(O)C1=C(C(=O)Nc2cccc(F)c2F)CCC1	6.05	
Cc1cc(=O)oc2cc(OCC(=O)O)ccc12	7.15	
O=C(O)c1n[nH]nc1C(=O)O	5.30	
O=C(CN1CCNCC1)N1CCCC1	6.22	
Cc1cn([C@@H]2O[C@H](CO)[C@@H](O)[C@H]2O)c(=O)nc1N	7.22	
Nc1nc(N)c2nc(CO)cnc2n1	6.80	
O=C(O)CCCCC(=O)O [ADIPIC ACID]	6.40	
Nc1ncnc2c1ncn2[C@@H]1O[C@H](CO)C[C@H]1O [CORDYCEPIN]	6.30	
O=c1ccn([C@H]2C[C@H](O)[C@@H](CO)O2)c(=O)[nH]1 [DEOXYURIDINE]	5.66	
Cc1cn([C@H]2C[C@H](O)[C@@H](CO)O2)c(=O)[nH]c1=O [DOXRIBTIMINE]	6.40	6.52
O=c1[nH]cnc2c1ncn2[C@@H]1O[C@H](CO)[C@@H](O)[C@H]1O [INOSINE]	6.64	
OC[C@H]1O[C@@H](n2cnc3cncnc32)[C@H](O)[C@@H]1O [NEBULARINE]	6.22	
O=C1CN(/N=C/c2ccc([N+](=O)[O-])o2)C(=O)N1 [NITROFURANTOIN]	6.05	
O=C(O)CCC(=O)O [SUCCINIC ACID]	5.89	

Reference: ChEMBL document CHEMBL1132358, “Virtual combinatorial syntheses and computational screening of new potential anti-herpes compounds” (J Med Chem, 1999)
